Drawing on ChEMBL document CHEMBL4118256, “Second Generation of Mannich Base-Type Derivatives with in Vivo Activity against Trypanosoma cruzi” (J Med Chem, 2018), this text covers Activity for three molecules.

SMILES strings stand for the structures. Activity calls are given as the source filed them. The rule behind the calls is not given here.

The subject of data set [1] is Trypanosoma cruzi. Briefly: Antitrypanosomal activity against Trypanosoma cruzi MHOM/Pe/2011/Arequipa DTU 5 trypamastigotes infected in Balb/c mouse assessed as reduction in parasitaemia reactivation in heart tissue at 100 mg/kg, po pretreated once daily for 5 consecutive days starting from day 75 post infection followed by cyclophosphamide-induced immunosuppression on day 100 post infection every 4 days for a maximum of 3 doses measured on day 127 post infection by PCR method. In kind it is functional. Set-up: scale not given: the % may be the effect or the level left. The method, boiled down:
(§1)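 Necropsy on day 127 pi after oral treatment and cyclophosphamide immunosuppression. Tissue DNA was amplified by PCR targeting the ~300 bp T. cruzi SOD gene, 200 nM each primer, 30 cycles with 55.5 °C annealing. Products run on 2 % agarose; positive organs counted out of six mice.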

Data set [2] relates to Mus musculus. Briefly: Hepatotoxicity in Balb/c mouse infected with Trypanosoma cruzi MHOM/Pe/2011/Arequipa DTU 5 trypamastigotes assessed as decrease in ratio of serum ALT to GPT level at […], po once daily for 5 consecutive days starting from day 10 post infection measured on day 127 post infection by biochemical analysis relative to control. It counts as toxicity, organism-based. Set-up: scale not given: the % may be the effect or the level left. Particulars: in vivo.

For data set [3], the system named is Trypanosoma cruzi. Briefly: Antitrypanosomal activity against Trypanosoma cruzi MHOM/Pe/2011/Arequipa DTU 5 trypamastigotes infected in Balb/c mouse assessed as reduction in parasitaemia reactivation in brain tissue at 100 mg/kg, po pretreated once daily for 5 consecutive days starting from day 75 post infection followed by cyclophosphamide-induced immunosuppression on day 100 post infection every 4 days for a maximum of 3 doses measured on day 127 post infection by PCR method. It counts as functional. More on the design: scale not given: the % may be the effect or the level left. The method, boiled down: as §1

Data set [4] has as its system Mus musculus. Briefly: Hepatotoxicity in Balb/c mouse infected with Trypanosoma cruzi MHOM/Pe/2011/Arequipa DTU 5 trypamastigotes assessed as increase in ratio of serum AST to GOT level at […], po once daily for 5 consecutive days starting from day 75 post infection measured on day 81 post infection by biochemical analysis relative to control. In kind it is toxicity, organism-based. The conditions noted are these: in vivo.

Data set [5] concerns Mus musculus. Briefly: Cardiotoxicity in Balb/c mouse infected with Trypanosoma cruzi MHOM/Pe/2011/Arequipa DTU 5 trypamastigotes assessed as change in serum LDH level at […], po once daily for 5 consecutive days starting from day 75 post infection measured on day 81 post infection by biochemical analysis relative to control. Particulars: in vivo. It counts as toxicity, organism-based. The method, boiled down: (§2)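 Serum clinical chemistry in Arequipa-infected female BALB/c mice. Oral 20 mg·kg-1 per day for 5 days, started day 10 or day 75 pi. Samples taken at day 16 pi or day 81 pi, and on necropsy day. Markers: CK-MB and LDH (U/L), AST, ALT and alkaline phosphatase (U/L), total bilirubin. Results scored relative to infected untreated controls; uninfected reference n = 15.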

The subject of data set [6] is Mus musculus. Briefly: Hepatotoxicity in Balb/c mouse infected with Trypanosoma cruzi MHOM/Pe/2011/Arequipa DTU 5 trypamastigotes assessed as increase in alkaline phosphatase level at […], po once daily for 5 consecutive days starting from day 75 post infection measured on day 81 post infection by biochemical analysis relative to control. In kind it is toxicity, organism-based. The conditions noted are these: in vivo.

Data set [7] deals with Mus musculus. Briefly: Nephrotoxicity in Balb/c mouse infected with Trypanosoma cruzi MHOM/Pe/2011/Arequipa DTU 5 trypamastigotes assessed as decrease in uric acid level in serum at 20 mg/kg, po once daily for 5 consecutive days starting from day 10 post infection measured on day 16 post infection by biochemical analysis relative to control. In kind it is toxicity, organism-based. More on the design: scale not given: the % may be the effect or the level left. Particulars: in vivo.

The test system of data set [8] is Trypanosoma cruzi. Briefly: Antitrypanosomal activity against Trypanosoma cruzi MHOM/Pe/2011/Arequipa DTU 5 trypamastigotes infected in Balb/c mouse assessed as reduction in parasitaemia reactivation at 20 mg/kg, po pretreated once daily for 5 consecutive days starting from day 10 post infection followed by cyclophosphamide-induced immunosuppression on day 100 post infection every 4 days for a maximum of 3 doses measured up to 1 week post immunosuppression by Neubauer chamber method. In kind it is functional. More on the design: scale not given: the % may be the effect or the level left. The method, boiled down:
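Female BALB/c mice (8-10 weeks, 20-25 g), groups of six, infected i.p. with 5 x 10^5 bloodstream trypomastigotes in 0.2 mL PBS; oral dosing 20 mg·kg-1 per day for 5 days in 5% DMSO/0.5% HPMC vehicle. After day 100 pi, cyclophosphamide 200 mg·kg-1 i.p. every 4 days, up to three doses. Within 1 week after the last dose, fresh-blood bloodstream trypomastigotes counted in a Neubauer chamber. Reactivation expressed relative to untreated infected controls.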

Data set [9] deals with Trypanosoma cruzi. Briefly: Antitrypanosomal activity against Trypanosoma cruzi MHOM/Pe/2011/Arequipa DTU 5 trypamastigotes infected in Balb/c mouse assessed as reduction in parasitaemia level at 20 mg/kg, po once daily for 5 consecutive days starting from day 10 post infection measured on day 47 post infection by Neubauer chamber method. In kind it is functional, organism-based. A digest of the protocol: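 Six female BALB/c mice per group, infected i.p. with 5 x 10^5 Arequipa bloodstream trypomastigotes in PBS. Oral dosing once daily for 5 days from day 10 pi, 20 mg·kg-1 per day in aqueous 5 % DMSO/0.5 % HPMC, vehicle to controls. Blood trypomastigotes counted in a Neubauer chamber (parasites·mL-1); means ± SD.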

In data set [10] the test system is Mus musculus. Briefly: Cardiotoxicity in Balb/c mouse infected with Trypanosoma cruzi MHOM/Pe/2011/Arequipa DTU 5 trypamastigotes assessed as change in serum LDH level at 20 mg/kg, po once daily for 5 consecutive days starting from day 10 post infection measured on day 16 post infection by biochemical analysis relative to control. Particulars: in vivo. It counts as toxicity, organism-based. A digest of the protocol: as §2

The subject of data set [11] is Mus musculus. Briefly: Hepatotoxicity in Balb/c mouse infected with Trypanosoma cruzi MHOM/Pe/2011/Arequipa DTU 5 trypamastigotes assessed as increase in total bilirubin level at 20 mg/kg, po once daily for 5 consecutive days starting from day 10 post infection measured on day 16 post infection by biochemical analysis relative to control. It counts as toxicity, organism-based. The conditions noted are these: in vivo.

For data set [12], the system named is Mus musculus. Briefly: Cardiotoxicity in Balb/c mouse infected with Trypanosoma cruzi MHOM/Pe/2011/Arequipa DTU 5 trypamastigotes assessed as decrease in serum LDH level at 20 mg/kg, po once daily for 5 consecutive days starting from day 75 post infection measured on day 81 post infection by biochemical analysis relative to control. In kind it is toxicity, organism-based. Set-up: scale not given: the % may be the effect or the level left. Particulars: in vivo. The method, boiled down: as §2

Data set [13] has as its system Trypanosoma cruzi. Briefly: Antitrypanosomal activity against Trypanosoma cruzi MHOM/Pe/2011/Arequipa DTU 5 trypamastigotes infected in Balb/c mouse assessed as reduction in parasitaemia reactivation in lung tissue at 20 mg/kg, po pretreated once daily for 5 consecutive days starting from day 10 post infection followed by cyclophosphamide-induced immunosuppression on day 100 post infection every 4 days for a maximum of 3 doses measured on day 127 post infection by PCR method. It counts as functional. Set-up: scale not given: the % may be the effect or the level left. The method, boiled down: as §1

Data set [14] concerns Mus musculus. Briefly: Toxicity in Balb/c mouse assessed as death at 20 mg/kg, po once daily for 5 consecutive days starting from day 10 post infection. It counts as organism-based. Particulars: in vivo. A digest of the protocol:
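Female BALB/c mice (8-10 weeks, 20-25 g), groups of six, infected i.p. with 5 x 10^5 Arequipa bloodstream trypomastigotes. Dosing was oral, 20 mg·kg-1 per day for 5 days, given as a 2 mg·mL-1 suspension in 5% DMSO/0.5% hydroxypropyl methylcellulose. Treatment started day 10 pi (acute phase) or day 75 pi (chronic phase). Deaths and body-mass loss were monitored during and after treatment.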

For data set [15], the system named is Mus musculus. Briefly: Hepatotoxicity in Balb/c mouse infected with Trypanosoma cruzi MHOM/Pe/2011/Arequipa DTU 5 trypamastigotes assessed as increase in alkaline phosphatase level at 20 mg/kg, po once daily for 5 consecutive days starting from day 10 post infection measured on day 16 post infection by biochemical analysis relative to control. In kind it is toxicity, organism-based. The conditions noted are these: in vivo.

Data set [16] concerns Trypanosoma cruzi. Briefly: Antitrypanosomal activity against Trypanosoma cruzi MHOM/Pe/2011/Arequipa DTU 5 trypamastigotes infected in Balb/c mouse assessed as reduction in splenomegaly at 20 mg/kg, po once daily for 5 consecutive days starting from day 75 post infection measured on day 127 post infection relative to control. It counts as functional, organism-based.

Consider `COc1ccc(C(=O)CCN2CCN(c3ccc(Cl)cc3)CC2)cc1`, for which the values for the Activity in the data set on Trypanosoma cruzi [1], with Mus musculus [2] and in the data set with Trypanosoma cruzi [3] were 78%, “<= 10%” and 78%, respectively.
Regarding `COc1ccc(C(=O)CCN2CCN(c3ccc([N+](=O)[O-])cc3)CC2)cc1`, the Activity entry with Mus musculus [4] is on record as “<= 30%”; with Mus musculus [5] it was under 10%; in the data set on Mus musculus [6], “<= 10%”.
As for `O=C(Cn1ccnc1[N+](=O)[O-])NCc1ccccc1` [BENZNIDAZOLE], the Activity in the data set on Mus musculus [7] is over 40%; in the data set on Trypanosoma cruzi [8] it was 75%; with Mus musculus [10], under 10%; with Mus musculus [11], “<= 20%”; in the data set with Mus musculus [12] it was “<= 30%”; with Trypanosoma cruzi [13], 33%. For the same molecule, the results for the Activity entry with Mus musculus [14] and with Mus musculus [15] were “Non-Toxic” and “<= 20%”, respectively. Also, the outcome in the data set with Trypanosoma cruzi [9] was inactive. The outcome in the data set with Trypanosoma cruzi [16] was Active.
